MrgX1 PAM: human MrgX1 positive allosteric modulation, primary screen; Q96LB2; MrgX1-HEK293, Fluo-4 calcium flux, FDSS; hits give high values; B-score at 10 µM; hit rate 0.63% among 310,000; AID 588675;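 active = plate-corrected calcium response at least 3 library SD above typical, normal starting fluorescence, not activating the receptor alone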;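 also: compound read alongside a low EC10 to EC30 dose of BAM8-22 agonist; peak minus trough fluorescence over baseline measured at the second addition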
Target sequence (Q96LB2 whole entry, looked up): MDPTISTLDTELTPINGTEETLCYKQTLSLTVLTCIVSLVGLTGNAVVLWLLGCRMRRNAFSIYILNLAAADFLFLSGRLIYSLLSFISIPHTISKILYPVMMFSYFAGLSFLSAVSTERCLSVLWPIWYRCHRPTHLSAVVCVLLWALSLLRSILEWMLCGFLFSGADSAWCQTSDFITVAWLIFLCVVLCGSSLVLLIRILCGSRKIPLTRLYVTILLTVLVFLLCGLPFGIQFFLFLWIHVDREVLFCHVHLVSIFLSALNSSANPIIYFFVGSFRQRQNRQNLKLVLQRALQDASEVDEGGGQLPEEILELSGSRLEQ
RGS4 act: RGS4 potentiation or activation. HEK293 M3R/inducible RGS4, carbachol calcium flux Fluo4; hits give low values. B-score at 10 µM. hit rate 0.92% among 310,000. AID 463111;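 active = B-score of the integrated calcium signal more than 4 SD below the library mean, with starting fluorescence not abnormally high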;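 also: negative B-score means reduced calcium response which marks RGS4 activation or potentiation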
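Reagent: ECmax carbachol challenge; Test system: M3R-expressing HEK293 line, RGS4 induced by doxycycline; Schedule: overnight RGS4 induction, 30 min dye load 37 °C, 20 min compound RT; Detection: calcium dye Fluo4 fluorescence; Read-out: Agonist-evoked peak-minus-minimum fluorescence over baseline, integrated ratio, B score.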
RGS4 block: human RGS4 inhibition; hit rate 0.45% among 310,000; B-score at 10 µM; HEK293 M3R/RGS4 inducible, Fluo-4 calcium flux; hits give high values; triggered by carbachol at its EC20; P49798;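 active = B-score, a plate-corrected calcium signal, over three deviations above library mean, with baseline fluorescence within five deviations of library mean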;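 also: RGS4 expression induced by doxycycline in cells with stable M3 receptor; B-score is computed from the integrated fluorescence ratio over baseline after carbachol; higher B-score means a larger calcium signal and so more RGS4 inhibition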
Target sequence (P49798 whole entry, looked up): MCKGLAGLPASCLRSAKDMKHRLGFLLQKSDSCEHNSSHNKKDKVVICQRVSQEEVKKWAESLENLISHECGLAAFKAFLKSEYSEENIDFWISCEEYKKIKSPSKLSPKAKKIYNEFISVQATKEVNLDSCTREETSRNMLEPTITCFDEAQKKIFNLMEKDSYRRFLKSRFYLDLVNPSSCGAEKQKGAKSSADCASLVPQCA
MrgX1 ag: activates human MrgX1 receptor signaling; MrgX1-HEK293 cells, Fluo-4 calcium fluorescence, agonist mode; hits give high values; B-score at 10 µM; hit rate 0.44% among 310,000;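 active = calcium response B-score plate-corrected fluorescence ratio at least 3 library SD, with starting fluorescence B-score inside 5 SD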
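Material: MrgX1-expressing HEK293 cells / Dosing: compound as first of three additions / Incubation: overnight seeding, then 1 h dark dye loading / Signal: Fluo-4 NW calcium fluorescence / Evaluation: B-scored fluorescence response ratio / Benchmarks: positive and negative control wells on each plate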
MrgX1 antag: blocks BAM8-22 activation of human MrgX1 receptor | MRGX1-HEK293 calcium flux, Fluo-4, BAM8-22 antagonism; hits give low values | B-score at 10 µM | Q96LB2 | hit rate 1.3% among 310,000;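 active = calcium-response B-score plate-corrected more than 3 library SD below zero, starting fluorescence within 5 deviations, no agonist response on first addition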;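 also: peak minus trough fluorescence over baseline after final BAM8-22 challenge near maximal dose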
RGS4 activ val: RGS4 activation, validation assay; HEK293 M3R/RGS4 inducible, carbachol calcium flux Fluo4; shares compounds with RGS4 act; inhibition, % at 10 µM; hit rate 89% among 1,100;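 active = inhibition above 3 SD of the buffer control wells, cut at about 41% in these data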;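 also: signal is the integrated peak-minus-minimum Fluo4 fluorescence over baseline ratio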
RGS4 act ctr: activity in cells without induced RGS4 expression; hit rate 82% among 1,100; shares compounds with RGS4 act; inhibition, % at 10 µM; HEK293 M3R non-induced RGS4, Fluo4 calcium flux; after carbachol challenge at its EC90;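 active = inhibition exceeding 3 SD of buffer-only control wells, cut at about 26% in these data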;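 also: percent drop in integrated peak-minus-baseline over baseline Fluo4 ratio after carbachol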
An asterisk follows results filed as active; i = inactive; x = not tested or not shown. In the library only some 3.5% were active in any assay of this set; here they are far more common.

SMILES	MrgX1 PAM	RGS4 act	RGS4 block	MrgX1 ag	MrgX1 antag	RGS4 activ val	RGS4 act ctr
CN1CCN(C2Cc3cc(Cl)ccc3Sc3cc(F)ccc32)CC1 (configuration not stated)	i	-8*	i	i	i	93*	95*
CCN(CC)CCC#CC(O)(c1ccccc1)c1ccccc1	i	-8.1*	i	i	i	93*	89*
COc1ccc(OC)c(C(C)NC(=O)c2ccco2)c1 (configuration not stated)	i	i	i	i	i	x	x
COCCn1c(CN2CCc3ccccc3C2)nc2c1c(=O)n(C)c(=O)n2C	i	i	i	i	i	x	x
Cc1ccc(C2CC2c2n[nH]c(=S)n2-c2ccc(Cl)cc2)cc1 (configuration not stated)	i	i	i	i	i	x	x
Cc1nn(-c2ccc(N3CCCCC3)nn2)c(C)c1CCC(=O)Nc1ccc(F)c(F)c1	i	-8.5*	i	i	i	64*	49*
COc1cc(NC(=O)Nc2cccc(Cl)c2)c(OC)cc1NC(=O)CN1CCCCC1	i	-11*	i	i	i	38*	0
Cc1nc(SCC(=O)N2CCN(c3ccccc3)CC2)c2oc3ccccc3c2n1	i	-9.3*	i	i	i	80*	0
CC1CN(c2nn3c(=O)c4ccccc4nc3c3ccccc23)CC(C)O1 (configuration not stated)	i	i	i	i	i	x	x
COc1ccc(-c2cc(C(=O)N3CCN(c4ccccc4O)CC3)c3ccccc3n2)cc1OC	i	-7.7*	i	i	i	92*	82*
Cc1cc(C)c(OCC(=O)Nc2cccc(NC(=O)c3ccco3)c2)c(Br)c1	i	-7.8*	i	i	i	90*	52*
COc1ccccc1N(C(=O)CCl)c1cn(C(C)=O)c2ccccc12	i	-8.8*	i	i	i	0	0
COc1ccc(-c2csc3ncnc(N4CCN(c5ccccc5)CC4)c23)cc1	i	-8.3*	i	i	i	88*	84*
OCCCCNCc1ccc(OCc2ccccc2)cc1	i	-7.8*	i	i	i	60*	84*
Cc1cnc(NC(=O)c2ccc(-c3nc4ccccc4s3)o2)s1	i	-9.7*	i	i	i	79*	32*
CCOc1ccc(C2c3[nH]c4ccccc4c3CCN2C(=O)Cn2cncn2)cc1 (configuration not stated)	i	i	i	i	i	x	x
COc1ccc(CNC(=O)c2ccc3c(=O)n(CCCN4CCCC4=O)c(=S)[nH]c3c2)cc1	i	i	i	i	i	x	x
COc1cccc(C(=O)NNC(=O)C(=O)Nc2cccc3ccccc23)c1	i	i	i	i	i	x	x
O=C(Nc1ccccc1)N(Cc1ccccc1)Cc1ccccc1	i	i	i	i	i	x	x
CN1CCN(C2=Cc3ccccc3Sc3cc(F)ccc32)CC1	8.2*	-12*	i	i	i	92*	94*
Cc1ccc(-c2c(C#N)c(N)nc3c2CCCCC3)o1	i	i	i	i	i	x	x
O=[N+]([O-])c1cccc(C(=NCc2ccccc2)NO)c1	i	i	i	i	i	x	x
O=C(COc1ccccc1)Nc1cccc(-c2nc3ccccc3[nH]2)c1	i	-8.1*	i	i	i	76*	37*
Cc1nc2ccc(Br)cc2c2c1CC(CBr)O2 (configuration not stated)	i	-8.1*	i	i	i	64*	84*
COc1ccccc1C1c2ccc3ccccc3c2Oc2ncn(CCN(C)C)c(=N)c21 (configuration not stated)	i	-8.3*	i	i	i	86*	67*
SMILES	MrgX1 PAM	RGS4 act	RGS4 block	MrgX1 ag	MrgX1 antag	RGS4 activ val	RGS4 act ctr
COc1cccc(CN2CCN(C(c3ccccc3)c3ccccc3)CC2)c1O	i	-8.8*	i	i	i	92*	75*
OC(Cc1nc2ccccc2[nH]1)c1ccccc1Cl (configuration not stated)	i	-8.2*	i	i	i	0	0
O=c1cc(NCCc2ccccc2)c2ccccc2o1	i	i	i	i	i	x	x
COc1ccc2c(c1)c(C(=O)CN1CCCCC1)c(C)n2C	i	i	i	i	i	x	x
Cc1cc2oc(=O)cc(CN3CCOCC3)c2cc1C(C)C	i	i	i	i	i	x	x
COc1cc(OC)c(C(=O)Nc2ccncc2)cc1OC	i	i	i	i	i	x	x
CC(=O)NC(=O)c1cnn(-c2ccccc2)c1N	i	-8.8*	i	i	i	0	0
CCN(CC)CCOc1c(Br)ccc2c1sc1nc3n(c(=O)c12)CCC3	i	i	i	i	i	x	x
CC(=O)c1ccc(-n2c(CCC(=O)O)ccc2-c2cccs2)cc1	i	i	i	i	i	x	x
N#Cc1ccccc1Sc1ccccc1C(=O)NCC(c1ccco1)N1CCCC1 (configuration not stated)	i	-7.9*	i	i	i	65*	29*
Cc1c(O)c2cccnc2[nH]c1=O	i	i	i	i	i	x	x
O=c1c2cc(Cl)ccc2nc(-c2ccccc2)n1O	i	i	i	i	i	x	x
Cc1ccc(S(=O)(=O)NC(CC(C)C)C(=O)Oc2ccc3c4c(c(=O)oc3c2)CCC4)cc1 (configuration not stated)	i	-9.4*	i	i	i	92*	92*
c1ccc(CNc2nc(-c3cccnc3)nc3ccccc23)cc1	i	-8.4*	i	i	i	84*	37*
CN1CCCN(Cc2nc(-c3cccc(C(F)(F)F)c3)no2)CC1	i	i	i	i	i	x	x
CCCCN(CC)CCNC(=O)c1cc2c(-c3ccc(Cl)cc3)nn(C)c2s1	i	-8.9*	i	i	i	72*	57*
CC(C)CCn1c(O)c(N=NC(=O)Cn2ccc(C(F)(F)F)n2)c2ccccc21	i	-15*	i	i	i	44*	84*

High-throughput results deposited in PubChem BioAssay by Johns Hopkins Ion Channel Center.
